Assay results taken from ChEMBL document CHEMBL1125659, “Optical isomers of rocastine and close analogues: synthesis and H1 antihistaminic activity of its enantiomers and their structural relationship to the classical antihistamines” (J Med Chem, 1991).

Key:
Cavia porcellus [1] = assay: Protection against histamine-induced lethality in guinea pig at 1 hr pretreatment time upon peroral administration.; assay type: functional; conditions: po
Summary of the method: (§1)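 Female English short-hair guinea pigs (250–500 g), fasted overnight, dosed orally by gavage at set times before intravenous histamine challenge (1.2 mg/kg). Survival at 24 h postchallenge scored as protection. Groups of 5–10 animals per treatment; ED50 by Litchfield–Wilcoxon or computer probit analysis.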

Histamine H1 receptor [2] = molecular target: T1, Histamine H1 receptor (Cavia porcellus, UniProt P31389); assay: Inhibition of [3H]mepyramine binding to the Histamine H1 receptor in guinea pig cortex; assay type: tissue-based
Summary of the method: (§2)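 Cerebral cortex from female Dunkin-Hartley guinea pigs (200–500 g) homogenized in cold 50 mM Na/K phosphate pH 7.5, washed by three 48000g 4 °C spins, used fresh same day. Six concentrations in triplicate; IC50 by linear/nonlinear curve fitting.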

Histamine H1 receptor [3] = molecular target: T1, Histamine H1 receptor; assay: Inhibition of [3H]mepyramine binding to the histamine receptor in guinea pig cortex; assay type: tissue-based
Summary of the method: as §2, with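 “day. [3H]mepyramine (15 nM stock, 23 Ci/mmol) incubated with membranes 20 min at 25 °C; filtration, scintillation counting.” for “day.”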

Cavia porcellus [4] = assay: Protection against histamine-induced lethality in guinea pig at 6 hr pretreatment time upon peroral administration.; assay type: functional; conditions: po; summary of the method: as §1
Cavia porcellus [5] = assay: Protection against histamine-induced lethality in guinea pig at 24 hr pretreatment time upon peroral administration; assay type: functional; conditions: po; summary of the method: as §1
Cavia porcellus [6] = assay: Protection against histamine-induced lethality in guinea pig at 24 hr pretreatment time upon peroral administration.; assay type: functional; conditions: po; summary of the method: as §1

T1 sequence (P31389 whole entry): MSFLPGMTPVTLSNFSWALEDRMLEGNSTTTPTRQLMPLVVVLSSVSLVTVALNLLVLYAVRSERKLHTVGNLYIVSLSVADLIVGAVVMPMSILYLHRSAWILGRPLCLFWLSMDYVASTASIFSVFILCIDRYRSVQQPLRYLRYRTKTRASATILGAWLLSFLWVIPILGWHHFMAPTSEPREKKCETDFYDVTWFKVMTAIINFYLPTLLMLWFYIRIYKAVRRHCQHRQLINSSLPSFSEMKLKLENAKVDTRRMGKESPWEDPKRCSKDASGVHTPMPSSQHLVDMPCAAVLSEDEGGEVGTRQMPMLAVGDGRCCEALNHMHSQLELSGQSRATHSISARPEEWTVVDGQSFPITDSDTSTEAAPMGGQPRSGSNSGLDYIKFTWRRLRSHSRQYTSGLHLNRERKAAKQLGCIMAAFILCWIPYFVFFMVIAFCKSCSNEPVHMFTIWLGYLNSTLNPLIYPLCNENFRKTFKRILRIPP

| Structure (SMILES) | ED50 (Cavia porcellus [1]) [mg/kg] | IC50 (Histamine H1 receptor [2]) [nM] | IC50 (Histamine H1 receptor [3]) [nM] | ED50 (Cavia porcellus [4]) [mg/kg] | ED50 (Cavia porcellus [5]) [mg/kg] | ED50 (Cavia porcellus [6]) [mg/kg] |
| --- | --- | --- | --- | --- | --- | --- |
| CN(C)CC[C@H]1CN(C)C(=S)c2cccnc2O1 | 23 | 21000 |  |  |  |  |
| CN1C[C@H](CCN2CCC2)Oc2ncc(Cl)cc2C1=S | 8.28 | 870 |  |  |  |  |
| CN(C)CC[C@H]1CN(C)C(=S)c2cc(Cl)cnc2O1 | 66.8 | 11900 |  |  |  |  |
| CN(C)CCC(c1ccccn1)c1ccc(Cl)cn1 (configuration not stated) | 0.009 | 24 |  |  |  |  |
| CN(C)CC[C@@H]1CN(C)C(=S)c2cccnc2O1 | 0.07 |  | 30 | 2.96 |  |  |
| CN(C)CC[C@@H]1CN(C)C(=S)c2cc(Cl)cnc2O1 | 0.013 |  | 1.9 | 0.15 | 58 |  |
| CN1C[C@@H](CCN2CCC2)Oc2ncc(Cl)cc2C1=S | 0.0054 |  | 0.26 | 0.0078 |  | 0.21 |
| CN(C)CCC(c1ccc(Cl)cc1)c1ccc(Cl)cn1 (configuration not stated) | > 10 | 430 |  |  |  |  |
| CN(C)CCC(c1ccc(Cl)cc1)c1ccccn1 (configuration not stated) [CHLORPHENIRAMINE] | 0.18 |  |  |  |  |  |
